Test results taken from ChEMBL document CHEMBL2346570, “Small-molecule inhibitors of cytokine-mediated STAT1 signal transduction in β-cells with improved aqueous solubility” (J Med Chem, 2013).
Converted amounts (≈) assume the structure as drawn. The source made the active and inactive calls. The rule behind the calls is not given here.

Columns and labels:
[1] = test system: INS-1E; assay: Inhibition of IFNgamma-induced JAK1/JAK2 signaling in rat INS-1E cells assessed as STAT1 nuclear translocation at 10 uM after 30 mins by immunofluorescence assay; assay type: cell-based
Method in brief: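 IFN-γ-stimulated INS-1E β-cells, with or without compound, for 30 min; cells fixed and STAT1 subcellular (cytoplasm vs nucleus) localization monitored by immunofluorescence imaging.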

[2] = test system: INS-1E; assay: Effect on total STAT1 level in rat INS-1E cells at 10 uM after 30 mins by Western blotting analysis; assay type: functional, cell-based
[3] = test system: INS-1E; assay: Inhibition of JAK1/JAK2 in rat INS-1E cells assessed as inhibition of IFNgamma-induced STAT1 phosphorylation at Tyr701 and Ser727 at 10 uM after 30 mins by Western blotting analysis; assay type: cell-based
Method in brief: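 INS-1E β-cells treated with IFN-γ with or without compound for 30 min; STAT1 phosphorylation at Tyr701 and Ser727 assessed by Western blotting.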

[4] = Thermodynamic solubility in PBS at pH 7.4 after 24 hrs by UPLC-MS analysis; assay type: physicochemical; details: for solubility thermodynamic at 24 h: PBS, pH 7.4, read-out: Therm_solubility
Method in brief: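 Thermodynamic solubility assay in phosphate buffered saline, pH 7.4.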

[5] = Cytoprotective activity in rat INS-1E cells assessed as suppression of cytokine-induced caspase-3/7 activation after 48 hrs by luminescence assay; assay type: functional, cell-based
Method in brief: (§1)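 INS-1E β-cells exposed to a cytokine mixture (IFN-γ at 500 ng/mL; IL-1β and TNF-α lowered 20- and 10-fold from standard levels) with compound for 48 h; caspase-3/7 activation read as apoptosis. IC50 from dose-response in three replicates; maximum activity expressed as % rescue from cytokine-induced caspase-3/7 activation.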

[6] = Cytoprotective activity in rat INS-1E cells assessed as suppression of cytokine-induced caspase-3/7 activation after 48 hrs by luminescence assay relative to control; assay type: functional; method in brief: as §1

Compound | inhibition [1] | inhibition [2] | inhibition [3] | solubility thermodynamic at 24 h [4] [µM] | IC50 [5] [µM] | %max [6] [%] | Therm_solubility ([4]; buffer, pH 7.4, 24 h) [µM]
C[C@@H]1CN([C@@H](C)CO)C(=O)c2cccc(NC(=O)NCc3cccc4ccccc34)c2O[C@H]1CN(C)S(=O)(=O)c1ccc2c(c1)OCCO2 | inactive | inactive | inactive | 0.1 (≈ 0.0689 µg/mL) | > 20 |  | 
C[C@@H]1CN([C@@H](C)CO)C(=O)c2cccc(NC(=O)Nc3cncc4ccccc34)c2O[C@H]1CN(C)S(=O)(=O)c1ccc2c(c1)OCCO2 |  |  |  | 84.9 (≈ 57.4 µg/mL) | 4.1 | 31 | 
C[C@@H]1CN([C@@H](C)CO)C(=O)c2cccc(NC(=O)Nc3ccnc4ccccc34)c2O[C@H]1CN(C)S(=O)(=O)c1ccc2c(c1)OCCO2 |  |  |  | 30.3 (≈ 20.5 µg/mL) | > 20 |  | 
C[C@@H]1CN([C@@H](C)CO)C(=O)c2cccc(NC(=O)N(C)c3cccc4ccccc34)c2O[C@H]1CN(C)S(=O)(=O)c1ccc2c(c1)OCCO2 |  |  |  | 11.2 (≈ 7.71 µg/mL) | 4.74 | 15 | 
C[C@@H]1CN([C@@H](C)CO)C(=O)c2cccc(NC(=O)Nc3nccc4ccccc34)c2O[C@H]1CN(C)S(=O)(=O)c1ccc2c(c1)OCCO2 |  |  |  | 0.7 (≈ 0.473 µg/mL) | 1.05 | 21 | 
C[C@@H]1CN([C@@H](C)CO)C(=O)c2cccc(NC(=O)Nc3cccc4ccncc34)c2O[C@H]1CN(C)S(=O)(=O)c1ccc2c(c1)OCCO2 |  |  |  | 101 (≈ 68.5 µg/mL) |  |  | 
C[C@@H]1CN([C@@H](C)CO)C(=O)c2cccc(NC(=O)Nc3cccc4cnccc34)c2O[C@H]1CN(C)S(=O)(=O)c1ccc2c(c1)OCCO2 |  |  |  | 60.5 (≈ 40.9 µg/mL) | 4.65 | 59 | 
C[C@@H]1CN([C@@H](C)CO)C(=O)c2cccc(NC(=O)Nc3cccc4ccccc34)c2O[C@H]1CN(C)S(=O)(=O)c1ccc2c(c1)OCCO2 | Active | inactive | Active |  | 1.66 | 71 | 0.1
C[C@@H]1CN([C@@H](C)CO)C(=O)c2cccc(NC(=O)Nc3cccc4ncccc34)c2O[C@H]1CN(C)S(=O)(=O)c1ccc2c(c1)OCCO2 |  |  |  | 138 (≈ 93.6 µg/mL) | 1.62 | 41 | 
C[C@@H]1CN([C@@H](C)CO)C(=O)c2cccc(NC(=O)Nc3cccc4cccnc34)c2O[C@H]1CN(C)S(=O)(=O)c1ccc2c(c1)OCCO2 | Active | inactive | Active | 1.8 (≈ 1.22 µg/mL) | 3.26 | 69 | 
